# Source: PubChem (several laboratories)
# A selection: hits, their analogues and other compounds. The true share with any hit is near 2.1%.
# Dynein transport: blocks dynein driven cargo transport along microtubules | 3617.4 mouse cells, GR-EGFP nuclear translocation imaging; test concentration mostly 20 µM; stimulated with dexamethasone, 1 µM; stronger effect = lower value | z-score, hits read low | 220,000 compounds, 0.47% hits;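 active = plate z-score of nuclear minus cytoplasmic receptor signal below a set negative limit, without overly bright fluorescence or cell loss, cut at about -3.5 in these data, passing the limit was not always enough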;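 also: z-score of nuclear minus cytoplasmic ring GR-EGFP intensity difference per well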
#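 Buffer or medium – tet-free medium with charcoal-stripped serum · Signal – automated 10x imaging of fixed Hoechst-stained cells · Also added – dexamethasone agonist, 1.0 µM final, for 30 min · Incubation – induction 48 h, compound 1 h, agonist 30 min · Read-out – GR-EGFP nuclear translocation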
# bCat nuc transl: alters nuclear translocation of beta-catenin in HeLa cells; nuclear translocation activity, % at 5 µM; AID 1665; immunofluorescence imaging; 190,000 compounds, 0.3% hits;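 active = nuclear translocation activity above 50% at 5 µM, with a well cell count of 50 or more; inconclusive = wells under 50 cells across six images, flagged as toxic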;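 also: per-cell ratio of nuclear to cytoplasmic median beta-catenin stain intensity; plate controls were DMSO negative control for no effect and GSK-3 inhibitor IX positive control for full effect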
#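 Assay system: human HeLa cells, native beta-catenin; doses: 5 µM primary, 0.02–20 µM confirmation; incubation: compound treatment 24 h, 37°C, 5% CO2; technique: fluorescence imaging of beta-catenin antibody stain plus DAPI; measure: % activation, nuclear-to-cytoplasmic median beta-catenin signal ratio per cell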
# Autophagy HCS: autophagy modulation, high-content screen | MEF GFP-LC3 puncta imaging; test concentration mostly 10 µM | 190,000 compounds, 0.98% hits | calls only at 10 µM (by protocol);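 active = percentage of spot-positive cells more than 3 SD above its plate mean, without a fluorescence outlier flag or 80% toxicity; inconclusive = no clear call, values can overlap the other calls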;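 also: spot-positive cell cutoff set from DMSO-treated cells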
# Hsp70 act: transcriptional activators of Hsp70; HeLa Hsp70 promoter luciferase reporter, luminescence; scaled: vehicle 0, proteasome-inhibitor control 100%; activation, % at 10 µM; 200,000 compounds, 0.04% hits;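 active = activation above the mean across all tested compounds plus 3 SD, cutoff set per campaign, cut at about 5.5% in these data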;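 also: 100% = MG132 at 30 µM as the positive control and 0% = DMSO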
# MT stabilizer: microtubule stabilization, imaging screen. HeLa tubulin immunostaining HCS, 24 h; share of cells brighter than vehicle mean+2SD. % tubulin-high responders, % at 10 µM. 200,000 compounds, 0.83% hits. AID 2205;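 active = plate Z-score above 3 for both tubulin-high and condensed-nucleus cell shares, with cell loss under 80%, at 10 µM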;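 also: anti alpha tubulin signal scored within the nucleus-defined area of each cell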
# Dynein confirm: dynein cargo transport inhibition, confirmation; 3617.4 GR-EGFP nuclear translocation imaging, dexamethasone-induced; AID 463116; shares compounds with Dynein transport; calls only at 20 µM; 1,000 compounds, 69% hits;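 active = inhibition of receptor movement into the nucleus at or above a set limit in both runs, with normal cell brightness and cell count; inconclusive = limit reached in only one run, brightness and count normal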;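 also: dexamethasone at 1 µM final in well for 30 min; nuclear minus cytoplasmic GR-EGFP mean intensity difference in channel 2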
# * marks the source's active call; other numbers are inactive results; i = inactive; ? = inconclusive; . = no result given; + = active, no number.
SMILES,Dynein transport,bCat nuc transl,Autophagy HCS,Hsp70 act,MT stabilizer,Dynein confirm
CCOC(=O)C(=CNc1cc(C)ccc1-n1cccc1)C(=O)OCC,0.79,-2,.,.,.,.
Cc1ccccc1NC(=O)C(Cl)=C(Cl)Cl,-3.8*,1,i,0,7,+
Cc1nn(C)c(Sc2ccccc2N)c1[N+](=O)[O-],0.26,0,i,0,7,.
COc1ccc(C(C(=O)OC(C)CN(C)C)c2ccccc2)cc1 (stereo not drawn),-1.1,-6,i,0,2,.
COc1cc2c(cc1OC)C(c1cccs1)N(C(=O)C(C)C)CC2 (stereo not drawn),-0.17,-1,i,0,6,.
COc1cc(CN2CCN(c3ccccc3F)CC2)c([N+](=O)[O-])cc1OC,-0.9,2,i,1,2,.
COC(=O)NC(=C(Cl)Cl)S(=O)(=O)c1ccccc1,-5.8*,5,i,0,3,+
O=C(COc1ccc(Cl)cc1Cl)NCc1ccco1,-0.89,-7,i,0,5,.
COc1ccc(C(=O)OC(C)C(=O)Nc2cc(C(F)(F)F)ccc2Cl)c(OC)c1OC (stereo not drawn),-0.79,-1,i,0,4,.
O=C(CSc1ncnc2nc[nH]c12)Nc1nnc(SCc2ccc(Cl)c(Cl)c2)s1,0.075,0,i,0,4,.
COc1ccc(/C=C\c2nc(=O)c3ccccc3o2)cc1,-3.6*,21,i,0,3,+
CCCNC(=O)Cn1c(=O)/c(=C\c2ccc(-c3ccc([N+](=O)[O-])cc3)o2)s/c1=C\C(=O)C(C)(C)C,-4.9,1,?,0,9,+
O=C(c1cccs1)n1nc(-c2ccccc2)nc1NCc1ccco1,-5.6*,-2,i,0,3,i
COc1ccc(/C=C/C(=O)c2c(O)c(OC)c3occc3c2OC)cc1,-4.7*,0,i,0,4,+
O=C1CCN(S(=O)(=O)c2ccccc2)CCN1CCOCc1cccc(F)c1,-0.13,2,.,.,.,.
CC(C)(C)c1ccc(OCc2cnc(Cl)s2)cc1,-0.24,0,i,0,1,.
CCc1cccc(N(C(=O)c2csnn2)C(C(=O)NC(C)(C)C)c2ccccn2)c1 (stereo not drawn),-0.3,0,i,0,2,.
O=C1c2cc([N+](=O)[O-])cc3cc([N+](=O)[O-])cc(c23)C(=O)N1c1ccccn1,-3.5*,3,i,0,4,i
Cc1ccc(/C=C/C(=O)Nc2ccc(Oc3ccccc3)cc2)o1,-3.6*,2,i,0,4,i
O=C1C=CC2C(c3ccc4c(c3)OCO4)CC1N2Cc1ccccc1 (stereo not drawn),-3.8*,-6,i,0,4,+
Cc1ccc(NC(=O)c2cccc(OCc3c(C)noc3C)c2)cc1,-0.087,.,i,0,1,.
CCOC(=O)/C(C#N)=C/c1c[nH]c2ccccc12,-0.13,0,i,0,4,.
CNC(=O)n1cc(C)c(-c2cccs2)n1,0.44,1,.,.,.,.
COc1cc2c(c(OC)c1OC)CCc1cnoc1-2,-0.42,0,.,.,.,.
CCCCCCCCNC(=O)c1cccnc1SCC(=O)Nc1ccccc1OC,0.7,-3,i,0,3,.
COc1ccc(C2=NOC(C(=O)Nc3cccnc3)C2)cc1OC (stereo not drawn),0.91,0,.,.,.,.
Cc1cc(C(=O)CCl)c(C)n1-c1cccc(S(=O)(=O)N2CCOCC2)c1,-5.3*,-1,i,0,3,+
O=C(/C=C/c1cccc([N+](=O)[O-])c1)n1cnc2ccccc21,-5.1*,2,i,0,5,+
Cc1cc(C2=CC(C)(c3cc(C)oc3C)Nc3nc(C(F)(F)F)nn32)c(C)o1 (stereo not drawn),-6.1*,0,i,0,4,+
CCCCCCC(=O)N(O)C1CC(=O)N(c2ccc(F)cc2)C1=O (stereo not drawn),-4.7*,-1,.,.,.,+
